How the values were obtained:
[1] = biological target: T1, Glutamate receptor ionotropic, NMDA 1 (Rattus norvegicus, UniProt P35439); assay: (§1) Inhibition of binding of [3H]glycine to N-methyl-D-aspartate glutamate receptor 1 from crude synaptic membranes prepared from adult rat cerebral cortex.; type: tissue-based
Outline: (§2)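 Crude synaptic membranes from adult rat cerebral cortex are incubated 20 min at 4 °C in 50 mM Tris/citrate pH 7.10 with 20 nM [³H]glycine. Compounds come from 5 mM DMSO stocks, seven concentrations (0.1 nM to 100 μM) in duplicate, with a reference control. Ki is fitted by nonlinear curve fitting from ≥6-point curves, geometric mean of ≥3 experiments. Displacement at 100 μM is given as %SB.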

[2] = biological target: Glutamate NMDA receptor; assay: Compound was evaluated for its ability ot displace [3H]CPP binding to N-methyl-D-aspartate glutamate receptor; type: protein-complex assay
Outline: (§3)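 Rat cortical membrane binding, inhibition of [³H]CPP (NMDA glutamate site), [³H]AMPA or [³H]kainic acid. Compounds come from 5 mM DMSO stocks and are tested in duplicate at five concentrations (10 nM to 100 μM); a reference compound is included as control. Displacement at 100 μM is given as % specific binding.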

[3] = biological target: T2, Glutamate receptor ionotropic, AMPA (Rattus norvegicus) (UniProt P19491+P19492+P19493+P19490); assay: Displacement of the ligand in the Ionotropic glutamate receptor AMPA site at 100 uM represented by the percent of specific binding(%SB); type: protein-complex assay; outline: as §3
[4] = biological target: Glutamate receptor ionotropic, kainate (Rattus norvegicus) (UniProt P22756+Q01812+P42260+P42264+Q63273); assay: Displacement of [3H]-kainic acid in the Ionotropic glutamate receptor kainate at 100 uM represented by the percent of specific binding (%SB); type: protein-complex assay; outline: as §3
[5] = biological target: Glutamate receptor ionotropic, kainate; assay: Inhibition of binding of [3H]-kainic acid to Ionotropic glutamate receptor kainate in crude synaptic membranes prepared from adult rat cerebral cortex.; type: cell membranes; outline: as §3
[6] = biological target: T3, Glutamate NMDA receptor (Rattus norvegicus) (UniProt P35439+Q00959+Q00960+Q00961+Q62645+Q8VHN2+Q9R1M7); assay: Displacement of the ligand in the N-methyl-D-aspartate glutamate receptor at 100 uM represented by the percent of specific binding(%SB); type: protein-complex assay
[7] = biological target: Glutamate receptor ionotropic, NMDA 1 (Rattus norvegicus) (UniProt P35439); assay: Displacement of [3H]glycine binding to N-methyl-D-aspartate glutamate receptor 1 at 100 uM represented by the percent of specific binding(%SB); outline: as §2
[8] = biological target: T4, Glutamate receptor ionotropic, AMPA (Rattus norvegicus, UniProt P19490+P19491+P19492+P19493); assay: (§4) Displacement of the [3H]AMPA binding to Ionotropic glutamate receptor AMPA at 100 uM represented by the percent of specific binding(%SB); type: protein-complex assay; outline: as §3
[9] = biological target: T2, Glutamate receptor ionotropic, AMPA (Rattus norvegicus); assay: as §4; type: protein-complex assay; outline: as §3
[10] = biological target: T4, Glutamate receptor ionotropic, AMPA; assay: Inhibition of binding of [3H]AMPA to Ionotropic glutamate receptor AMPA; type: protein-complex assay; outline: as §3
[11] = biological target: Glutamate receptor ionotropic, kainate; assay: Inhibition of binding of [3H]-kainic acid to Ionotropic glutamate receptor kainate; type: protein-complex assay; outline: as §3
[12] = Displacement of the [3H]CPP binding to NMDA receptor/glutamate site at 100 uM represented by the percent of specific binding(%SB); outline: as §3
[13] = Compound was evaluated for its ability ot displace [3H]CPP binding to NMDA receptor/glutamate site; outline: as §3
[14] = biological target: Glutamate receptor ionotropic, NMDA 1 (Rattus norvegicus) (UniProt P35439); assay: as §1; type: tissue-based; outline: as §2
[15] = biological target: Glutamate receptor ionotropic, NMDA 1 (Rattus norvegicus) (UniProt P35439); assay: Compound was evaluated for its ability to displace [3H]-TCP binding to N-methyl-D-aspartate glutamate receptor 1. alpha value 0 indicates full antagonist.
Outline: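 [³H]TCP binding runs 2 h at 30 °C in Tris/5mM HCl pH 7.7 with 1 μM glutamic acid. Nonspecific binding is defined with 30 μM (+)-MK801. Glycine concentration-response curves are run in the presence of increasing test-compound concentrations to derive α.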

[16] = biological target: T1, Glutamate receptor ionotropic, NMDA 1; assay: as §1; type: tissue-based; remark: listed apart in the source
[17] = biological target: T3, Glutamate NMDA receptor (Rattus norvegicus); assay: Displacement of the [3H]CPP binding to N-methyl-D-aspartate glutamate receptor at 100 uM represented by the percent of specific binding(%SB); type: protein-complex assay; outline: as §3

Compound `O=C(/C=C/c1c(C(=O)O)[nH]c2c1CCC2)Nc1ccccc1` has a Ki [1] of 1.15 µM.

`Cc1[nH]c(C(=O)O)c(/C=C/C(=O)Nc2ccccc2)c1Br` gave a Ki [1] of 0.0575 µM, a Log Ki [2] greater than -4 and an SB [3] of 11%. For the same compound, the SB [4] was 0%, the Log Ki [5] was greater than -4 and the SB [6] was 0%. The SB [7] was 100% and the IC50 [8] was greater than 100 µM.

For `Cc1c(C(C)C)[nH]c(C(=O)O)c1/C=C/C(=O)Nc1ccccc1`, the Ki [1] was 6.17 µM.

In the case of `O=C(/C=C/c1c(Br)c[nH]c1C(=O)O)Nc1ccccc1`, the Ki [1] is reported as 3.31 µM.

`O=C(/C=C/c1c(C(=O)O)[nH]c(-c2ccccc2)c1-c1ccccc1)Nc1ccccc1` gave a Ki [1] greater than 100 µM.

For `O=C(/C=C/c1c(C(=O)O)[nH]c(-c2ccccc2)c1Br)Nc1ccccc1`, the Ki [1] was greater than 100 µM.

Work on `O=C(/C=C/c1c(C(=O)O)[nH]c(Br)c1Br)Nc1ccccc1` yielded a Ki [1] of 0.0112 µM, an SB [9] of 10% and an IC50 [10] greater than 100 µM. The SB [4] was 5%, the Log Ki [11] was greater than -4 and the SB [7] was 100%. It also gave an SB [12] of 0% and a Log Ki [13] greater than -4.

`O=C(/C=C/c1c(C(=O)O)[nH]c2cc(Cl)cc(Cl)c12)Nc1ccccc1` showed an SB [14] of 100% and an Alpha [15] of 0.

For `O=C(/C=C/c1c(C(=O)O)[nH]c(I)c1I)Nc1ccccc1`, the Ki [1] was 0.0355 µM.

With `O=C(Nc1ccccc1)N[C@H]1C[C@H](C(=O)O)Nc2cc(Cl)cc(Cl)c21` the IC50 [16] was 0.0078 µM.

Compound `CCc1[nH]c(C(=O)O)c(/C=C/C(=O)Nc2ccccc2)c1C` has a Ki [1] of 0.776 µM.

With `O=C(/C=C/c1c(C(=O)O)[nH]c2c1CCCC2)Nc1ccccc1` the Ki [1] was 0.617 µM.

With `Cc1c(/C=C/C(=O)Nc2ccccc2)c(C(=O)O)n(C)c1C` the Ki [1] was greater than 100 µM.

Compound `O=C(/C=C/c1c(-c2ccccc2)c[nH]c1C(=O)O)Nc1ccccc1` has a Ki [1] greater than 100 µM.

Compound `Cc1c(-c2ccc(Cl)cc2Cl)[nH]c(C(=O)O)c1/C=C/C(=O)Nc1ccccc1` has a Ki [1] greater than 100 µM.

Work on `Cc1c(-c2ccccc2)[nH]c(C(=O)O)c1/C=C/C(=O)Nc1ccccc1` yielded a Ki [1] greater than 100 µM.

Compound `Cc1cc(/C=C/C(=O)Nc2ccccc2)c(C(=O)O)[nH]1` has a Ki [1] of 63.1 µM.

Compound `CCc1c(C)[nH]c(C(=O)O)c1/C=C/C(=O)Nc1ccccc1` has a Ki [1] of 0.832 µM.

For `O=C(O)CCc1c(C(=O)O)[nH]c2cc(Cl)cc(Cl)c12`, the IC50 [16] was 0.14 µM.

With `Cc1[nH]c(C(=O)O)c(/C=C/C(=O)Nc2ccccc2)c1C` the SB [17] was 0%, the Ki [1] was 0.2 µM and the Log Ki [2] was greater than -4. The SB [9] was 0%, the IC50 [10] was greater than 100 µM and the SB [4] was 9%. It also gave a Log Ki [11] greater than -4, an Alpha [15] of 0 and an SB [7] of 100%.

For `Cc1[nH]c(C(=O)O)c(/C=C/C(=O)Nc2ccccc2)c1-c1ccccc1`, the Ki [1] was greater than 100 µM.

`Cc1[nH]c(C(=O)O)c(/C=C/C(=O)Nc2ccccc2)c1OCc1ccccc1` gave a Ki [1] of 4.79 µM.

Compound `Cc1[nH]c(C(=O)O)c(/C=C/C(=O)Nc2ccccc2)c1Cl` has a Ki [1] of 0.316 µM.

Work on `Oc1ccc(-c2c(O)nc3cc(Cl)cc(Cl)c3c2O)cc1` yielded an IC50 [16] of 0.013 µM.

Work on `O=C(O)c1cc(O)c2c(I)cc(Cl)cc2n1` yielded an IC50 [16] of 0.032 µM.

`Cc1[nH]c(C(=O)O)c(/C=C/C(=O)Nc2ccccc2)c1I` gave a Ki [1] of 0.0427 µM.

For `CCOc1c(C)[nH]c(C(=O)O)c1/C=C/C(=O)Nc1ccccc1`, the Ki [1] was 6.76 µM.

`O=C(/C=C/c1cc[nH]c1C(=O)O)Nc1ccccc1` showed a Ki [1] greater than 100 µM.

For `CC(=O)c1c(C)[nH]c(C(=O)O)c1/C=C/C(=O)Nc1ccccc1`, the Ki [1] was 5.75 µM.

`O=C(/C=C/c1cc(-c2ccccc2)[nH]c1C(=O)O)Nc1ccccc1` gave a Ki [1] greater than 100 µM.

With `Cc1[nH]c(C(=O)O)c(/C=C/C(=O)Nc2ccccc2)c1C(C)C` the Ki [1] was 0.398 µM.

For `Cc1ccc2c(O)cc(=O)c(=O)[nH]c2c1`, the Kb [14] was 0.47 µM.

— ChEMBL document CHEMBL1131566, “(E)-3-(2-(N-phenylcarbamoyl)vinyl)pyrrole-2-carboxylic acid derivatives. A novel class of glycine site antagonists” (J Med Chem, 1998)
